Test results as given in ChEMBL document CHEMBL1155814, “Structure-activity correlations for beta-phenethylamines at human trace amine receptor 1” (Bioorg Med Chem, 2008).
Activity calls are given as the source filed them.

What was measured:
Assay type in all cases: functional, cell-based
[1] = target: T1, Trace amine-associated receptor 1 (Homo sapiens, UniProt Q96RJ0); assay: (§1) Agonist activity at human trace amine associated receptor 1 expressed in RD-HGA16 CHO-K1 cells coexpressed with Galpha16 protein assessed as internal calcium mobilization by calcium 3 assay
T1 sequence (Q96RJ0 whole entry): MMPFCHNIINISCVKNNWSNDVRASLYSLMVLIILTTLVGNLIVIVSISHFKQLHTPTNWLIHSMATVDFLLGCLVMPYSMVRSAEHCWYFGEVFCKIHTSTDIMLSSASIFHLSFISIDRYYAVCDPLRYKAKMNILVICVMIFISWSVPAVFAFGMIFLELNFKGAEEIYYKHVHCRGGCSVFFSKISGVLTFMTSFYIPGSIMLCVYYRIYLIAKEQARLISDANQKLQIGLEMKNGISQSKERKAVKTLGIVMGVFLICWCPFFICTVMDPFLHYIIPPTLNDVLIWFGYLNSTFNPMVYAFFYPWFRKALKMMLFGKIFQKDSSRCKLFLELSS
How it was run: (§2)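 Unmodified human TAAR1 stably expressed in CHO cells carrying Galpha16 (RD-HGA16). Cells seeded at 30,000/well in HAM's F-12 with 10% FBS, 400 ug/mL hygromycin and 400 µg/mL geneticin, overnight at 37 °C, 5% CO2. Loaded 1 h at 37 °C with Calcium 3 dye at 1/3 kit strength. Basal signal recorded 13 sec before compound addition. Compounds tested at 7–8 concentrations in duplicate. A six-point β-PEA curve was run on each plate.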

[2] = target: T2, Trace amine-associated receptor 1 (Homo sapiens) (UniProt Q96RJ0); assay: Agonist activity at human trace amine associated receptor 1 expressed in RD-HGA16 CHO-K1 cells coexpressed with Galpha16 protein assessed as internal calcium mobilization by calcium 3 assay relative to 2-phenylethanamine
T2 sequence (whole entry): T1 sequence (Q96RJ0 whole entry)
How it was run: as §2, with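 “strength. Fluorescence read from the bottom at 485/525 nm, 515 cutoff.” for “strength.”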

[3] = target: T2, Trace amine-associated receptor 1 (Homo sapiens); assay: Agonist activity at human trace amine associated receptor 1 expressed in AV12-664 cells coexpressed with rat […] protein assessed as cAMP accumulation relative to 2-phenylethanamine
[4] = target: T1, Trace amine-associated receptor 1; assay: Agonist activity at human trace amine associated receptor 1 expressed in AV12-664 cells coexpressed with rat GalphaS protein assessed as cAMP accumulation
[5] = target: T2, Trace amine-associated receptor 1 (Homo sapiens); assay: as §1; how it was run: as §2

| SMILES | EC50 [1] | Emax [2] | Emax [3] | EC50 [4] | Activity [5] |
| --- | --- | --- | --- | --- | --- |
| NCCc1c(F)cccc1Cl | 0.312 µM | 94% | – | – | – |
| COc1cc(CCN)c(OC)cc1C | 6.48 µM | 36% | – | – | – |
| NCCc1ccc([N+](=O)[O-])cc1 | 167 µM | – | – | – | – |
| CC(C)(N)Cc1ccccc1 [PHENTERMINE] | 5.47 µM | 68% | – | – | – |
| CN(C)CCc1ccc(Br)cc1 | 24.4 µM | 40% | – | – | – |
| CNCCc1cccc(F)c1 | 0.53 µM | 88% | – | – | – |
| NCCc1cccc(C(F)(F)F)c1 | 3.95 µM | 69% | – | – | – |
| CNCCc1ccccc1Cl | 0.16 µM | 70% | – | – | – |
| NCCc1cccc(F)c1 | 0.15 µM | 93% | – | – | – |
| CNCCc1cccc(Br)c1 | 1.07 µM | 71% | – | – | – |
| NCCc1cccc(Cl)c1Cl | 1.16 µM | 84% | – | – | – |
| CN(C)CCc1cccc(Cl)c1 | 5.98 µM | 62% | – | – | – |
| CN(C)CCc1ccccc1 | 100 µM | – | 97.1% | 1.49 µM | – |
| NCCc1ccccc1 [PHENETHYLAMINE] | 0.129 µM | 100% | – | – | – |
| NCCc1c(Cl)cccc1Cl | 0.051 µM | 94% | – | – | – |
| CC(C)C(CN)c1ccccc1 (stereo unspecified) | 9.95 µM | 46% | – | – | – |
| COc1cc(F)c(CCN)c(F)c1 | 1.4 µM | 90% | – | – | – |
| NCCc1c(F)cc(O)cc1F | 0.767 µM | 103% | – | – | – |
| C[C@H](N)Cc1ccccc1 | – | 74% | – | – | – |
| C[C@@H](CN)c1ccccc1 | 0.361 µM | 97% | – | – | – |
| CNCCc1ccc(Br)cc1 | 6.54 µM | 60% | – | – | – |
| CC(C)(C)c1ccc(CCN)cc1 | 5110 µM | – | – | – | – |
| CC(C)(CN)c1ccccc1 | 7.88 µM | 70% | – | – | – |

| SMILES | EC50 [1] | Emax [2] | Emax [3] | EC50 [4] | Activity [5] |
| --- | --- | --- | --- | --- | --- |
| CN(C)CCc1ccccc1Br | 3.46 µM | 78% | – | – | – |
| NCCc1cccc(Br)c1 | 0.398 µM | 75% | – | – | – |
| COc1ccc(OC)c(CCN)c1 | 2.01 µM | 69% | – | – | – |
| NCCc1ccc(Cl)cc1 | 2.86 µM | 104% | – | – | – |
| CNCCc1ccccc1 | 0.387 µM | 69% | 93.4% | 0.25 µM | – |
| COc1cc(CCN)c(OC)cc1Cl | 3.75 µM | 30% | – | – | – |
| NCCc1ccccc1Br | 0.057 µM | 89% | – | – | – |
| NCC1(c2ccccc2)CC1 | 5.05 µM | 79% | – | – | – |
| NCCc1ccccc1I | 0.103 µM | 109% | – | – | – |
| NCCc1cccc(Cl)c1 | 0.189 µM | 105% | – | – | – |
| NCCc1ccc(O)cc1 [TYRAMINE] | 0.731 µM | 91% | – | – | – |
| NCCc1ccc(Br)cc1 | 1.54 µM | 98% | – | – | – |
| CNCCc1ccccc1Br | 0.205 µM | 93% | – | – | – |
| NCCc1ccccc1O | 0.614 µM | 90% | – | – | – |
| CNCCc1ccc(Cl)cc1 | 7.43 µM | 67% | – | – | – |
| Cc1ccccc1CCN | 0.355 µM | 97% | – | – | – |
| NCCc1ccc(F)cc1 | 0.74 µM | 81% | – | – | – |
| CN(C)CCc1ccccc1F | 1.29 µM | 75% | – | – | – |
| N[C@@H]1C[C@H]1c1ccccc1 (relative stereo) | 1.51 µM | 72% | – | – | – |
| COc1cc(OC)c(OC)cc1CCN | – | – | – | – | inactive |
| CCc1cc(OC)c(CCN)cc1OC | 6.41 µM | 32% | – | – | – |
| CN(C)CCc1ccc(Cl)cc1 | 630 µM | 43% | – | – | – |
| CN(C)CCc1ccc(F)cc1 | 19.1 µM | 71% | – | – | – |

| SMILES | EC50 [1] | Emax [2] | Emax [3] | EC50 [4] | Activity [5] |
| --- | --- | --- | --- | --- | --- |
| COc1cccc(CCN)c1 | 1.44 µM | 73% | – | – | – |
| NCCc1ccc(Cl)c(Cl)c1 | 3.43 µM | 78% | – | – | – |
| NCCc1ccccc1Cl | 0.077 µM | 72% | – | – | – |
| CN(C)CCc1cccc(F)c1 | 4.32 µM | 78% | – | – | – |
| CN(C)CCc1ccccc1Cl | 0.687 µM | 79% | – | – | – |
| CNCCc1ccc(F)cc1 | 1.04 µM | 63% | – | – | – |
| Cc1cccc(CCN)c1 | 0.638 µM | 93% | – | – | – |
| CNCCc1cccc(Cl)c1 | 0.501 µM | 77% | – | – | – |
| Cc1ccc(CCN)cc1 | 4.38 µM | 96% | – | – | – |
| NCCc1ccc2c(c1)OCO2 | 5.03 µM | 63% | – | – | – |
| NCCc1cccc(O)c1 | 1.74 µM | 78% | – | – | – |
| CN(C)CCc1cccc(Br)c1 | 8.3 µM | 88% | – | – | – |
| NCCc1ccc(C(F)(F)F)cc1 | 11.6 µM | 78% | – | – | – |
| CNCCc1ccccc1F | 0.117 µM | 75% | – | – | – |
| COc1cc(CCN)c(OC)cc1Br | 7.19 µM | 22% | – | – | – |
| COc1ccccc1CCN | 0.144 µM | 95% | – | – | – |
| NCC(c1ccccc1)c1ccccc1 | 3.4 µM | 70% | – | – | – |
| COc1ccc(CCN)cc1 | 5.98 µM | 106% | – | – | – |
| NCCc1ccccc1F | 0.065 µM | 91% | – | – | – |
| Cc1ccc(C)c(CCN)c1 | 0.377 µM | 84% | – | – | – |
| C[C@@H](N)Cc1ccccc1 | – | 64% | – | – | – |
| CCc1ccc(CCN)cc1 | 9.1 µM | 86% | – | – | – |
| C[C@H](CN)c1ccccc1 | 0.129 µM | 104% | – | – | – |
